The results in this text go back to ChEMBL document CHEMBL2093137, “WHO-TDR NTD Screening”.

Data set [1] is described as follows: WHO-TDR: Cytotoxicity. The class given is toxicity, cell-based. Conditions: human, MRC5 cells.
For the next data set, the system named is Leishmania infantum. In words: WHO-TDR: Leishmaniasis. It counts as functional, organism-based, Mus musculus. Conditions: Macrophage. The gist of the method:
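Following previously published standard procedures, a whole-organism screen was run on Leishmania infantum MHOM/MA(BE)/67 amastigotes within murine peritoneal macrophages, with a reference drug as positive control. The 10,000 compounds tested formed a diverse Life Chemicals library filtered for drug-likeness and reactive groups. Potency against the parasite is reported as IC50.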

Another data set has as its system Onchocerca ochengi. In words: WHO-TDR: Onchocerciasis. It counts as functional. Further details: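 at 12.5 µM on microfilariae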. In outline:
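Following previously published standard procedures, with reference drugs as positive controls, a diverse Life Chemicals library was tested on whole Onchocerca ochengi or Onchocerca lienalis microfilariae. The library held 10,000 compounds filtered for drug-likeness and reactive groups. Activity is recorded both as percent inhibition and as IC50.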

Another data set concerns Trypanosoma cruzi. As to the kind of experiment: WHO-TDR: Chagas disease. The settings on record: MRC5. The class given is functional, organism-based, Homo sapiens. The gist of the method: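 Intracellular amastigotes of the Trypanosoma cruzi Tulahuen CL2 beta-galactosidase strain, grown in MRC-5SV2 human lung fibroblast host cells, were tested in a whole-organism screen. The compounds came from a 10,000-member diverse Life Chemicals library that had been filtered for drug-likeness and reactive groups. Previously published standard procedures were followed, with a reference drug as positive control, and potency is reported as IC50.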

For data set [2], the system named is Trypanosoma brucei brucei. As to the kind of experiment: WHO-TDR: Human African Trypanosomiasis (HAT). Conditions: Squib-427. It counts as functional, organism-based. The gist of the method: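 Bloodstream forms of the Trypanosoma brucei Squib 427 strain were tested in a whole-organism screen with a diverse library from Life Chemicals of 10,000 compounds. Before screening, the library was filtered for drug-likeness and for reactive groups. The assay used previously published standard procedures and included reference drugs as positive controls. Potency against the parasite is expressed as IC50.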

A further data set deals with Brugia malayi. As to the kind of experiment: WHO-TDR: Lymphatic Filariasis. The class given is functional. Further details: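 tested at 10 µM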. The gist of the method:
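Following previously published standard procedures, compounds were tested on whole Brugia malayi microfilariae, with reference drugs as positive controls. They came from a diverse Life Chemicals collection of 10,000 compounds filtered for drug-likeness and reactive groups. Results appear as percent inhibition and as IC50.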

The next data set concerns Plasmodium falciparum K1. As to the kind of experiment: WHO-TDR: Malaria. The settings on record: Erythrocyte. It counts as functional, organism-based, Homo sapiens. In outline:
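Following previously published standard procedures, with a reference drug serving as positive control, compounds were tested on the Plasmodium falciparum K1 strain inside human red blood cells. The 10,000-compound diverse set came from Life Chemicals after filtering for drug-likeness and reactive groups. Potency against the parasite appears as IC50.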

A further data set has as its system Schistosoma mansoni. As to the kind of experiment: WHO-TDR: Schistosomiasis. It counts as functional. Also on record: concentration or dose not given beside the values. The gist of the method: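 Activity appears as percent inhibition and as IC50. The underlying screen tested a diverse library of 10,000 compounds, supplied by Life Chemicals, on whole larval and/or adult worms of the Puerto Rican strain of Schistosoma mansoni.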

The structures appear in SMILES notation. ≈ marks a conversion by molar mass, not a printed value. Bounds are passed on as bounds.

What is called IC50 is the concentration that inhibits the measured activity by half. Broadly, the % Inhibition is the percentage by which the read-out fell short of the control. As to `CSc1ccccc1NC(=O)CCc1csc(NC(=O)c2cccs2)n1`, the IC50 is over 12.1 µg/mL in data set [1]; 12.1 µg/mL (≈ 30 µM) with Leishmania infantum; 5.38 µg/mL (≈ 13.3 µM) with Trypanosoma cruzi; 4.15 µg/mL (≈ 10.3 µM) in data set [2]; over 12.1 µg/mL with Plasmodium falciparum K1. For the same compound, the “% Inhibition” value was found to be 100% with Onchocerca ochengi and 0% in the data set with Brugia malayi.
Take `COc1ccccc1CC(=O)c1ccc(O)c(CN2CCCC(C)C2)c1O` (configuration not stated): the IC50 in data set [1] was over 11.1 µg/mL; in the data set with Leishmania infantum, over 11.1 µg/mL; with Trypanosoma cruzi, over 11.1 µg/mL; in data set [2] it was 3.63 µg/mL (≈ 9.83 µM); with Plasmodium falciparum K1 it was 0.343 µg/mL (≈ 0.928 µM). In addition, the “% Inhibition” value with Onchocerca ochengi and in the data set with Brugia malayi was 0% in each case.
With `CCOC(=O)N1CCN(C(=O)Nc2nc(CC(=O)Nc3nc4ccccc4s3)cs2)CC1`, the IC50 (in data set [1]; in the data set on Leishmania infantum; with Trypanosoma cruzi; in data set [2]; in the data set on Plasmodium falciparum K1) was over 14.2 µg/mL each time. Besides, the entries for the “% Inhibition” value in the data set on Onchocerca ochengi and in the data set on Brugia malayi were 100% and 20%, respectively.
Turning to `O=S(=O)(c1cccc(Cl)c1)N1CCN(c2ccc(Nc3ccncc3)nn2)CC1`, the IC50 in data set [1] is 12.9 µg/mL (≈ 30 µM); with Leishmania infantum, over 12.9 µg/mL; in the data set with Trypanosoma cruzi, 3.98 µg/mL (≈ 9.24 µM); in data set [2], 4.24 µg/mL (≈ 9.83 µM); with Plasmodium falciparum K1, 5.77 µg/mL (≈ 13.4 µM). Further, the “% Inhibition” value with Onchocerca ochengi is 100%; with Brugia malayi, 0%.
On to `COc1ccc(-c2cn3c(CCC(=O)NCCc4c[nH]c5ccccc45)csc3n2)cc1`, for which the half-maximal inhibitory concentration (IC50) in data set [1] is over 13.3 µg/mL; in the data set with Leishmania infantum it was over 13.3 µg/mL; with Trypanosoma cruzi, 2.66 µg/mL (≈ 5.99 µM); in data set [2] it was 0.382 µg/mL (≈ 0.859 µM); with Plasmodium falciparum K1 it was 13.3 µg/mL (≈ 30 µM). The “% Inhibition” value in the data set on Onchocerca ochengi is given as 100%; with Brugia malayi, 20%.
As for `Cc1cc2cc(CNC(=O)CC(c3ccccc3)c3ccccc3)ccc2[nH]1`, the IC50 in data set [1] is over 11.1 µg/mL; in the data set on Leishmania infantum, over 11.1 µg/mL; in the data set with Trypanosoma cruzi, 0.391 µg/mL (≈ 1.06 µM); in data set [2] it was 3.37 µg/mL (≈ 9.14 µM); in the data set with Plasmodium falciparum K1, over 11.1 µg/mL. Also, the “% Inhibition” value in the data set on Brugia malayi and in the data set with Schistosoma mansoni was 0% each time.
Consider `CCOc1ccccc1C(=O)NCc1ccc2c(c1)cc(C)n2C`, for which the IC50 in data set [1] was 4.26 µg/mL (≈ 13.2 µM); in the data set on Leishmania infantum it was over 9.67 µg/mL; with Trypanosoma cruzi it was 0.057 µg/mL (≈ 0.177 µM); in data set [2], 0.163 µg/mL (≈ 0.506 µM); with Plasmodium falciparum K1 it was 4.49 µg/mL (≈ 13.9 µM). The “% Inhibition” value in the data set on Brugia malayi and in the data set on Schistosoma mansoni was 0% in each case.
Take `Cc1cc2cc(CNC(=O)c3ccccc3Br)ccc2n1C`: the IC50 in data set [1] was over 10.7 µg/mL; with Leishmania infantum, over 10.7 µg/mL; in the data set on Trypanosoma cruzi, 0.487 µg/mL (≈ 1.36 µM); in data set [2], 3.39 µg/mL (≈ 9.49 µM); in the data set with Plasmodium falciparum K1 it was over 10.7 µg/mL. Besides, the “% Inhibition” value with Brugia malayi and in the data set with Schistosoma mansoni was 0% each time.
As to `COc1cccc2sc(Nc3nc4ccc(NC(C)=O)cc4s3)nc12`, the IC50 in data set [1] is over 11.1 µg/mL; in the data set on Leishmania infantum, over 11.1 µg/mL; in the data set on Trypanosoma cruzi, 0.388 µg/mL (≈ 1.05 µM); in data set [2], 2.97 µg/mL (≈ 8.01 µM); in the data set with Plasmodium falciparum K1, over 11.1 µg/mL. Besides, the “% Inhibition” value in the data set with Brugia malayi was determined as 90%; with Schistosoma mansoni it was 0%.
Take `COc1cccc2sc(Nc3nc(-c4ccncc4)cs3)nc12`: the 50% inhibitory concentration (IC50) was 4.5 µg/mL (≈ 13.2 µM) in data set [1]; over 10.2 µg/mL in the data set on Leishmania infantum; 0.132 µg/mL (≈ 0.388 µM) with Trypanosoma cruzi; over 10.2 µg/mL in data set [2]; over 10.2 µg/mL in the data set on Plasmodium falciparum K1. The “% Inhibition” value was 25% with Brugia malayi and 0% with Schistosoma mansoni.
For the compound `O=C(Nc1nnc(-c2ccco2)o1)c1cc(-c2ccccc2)nc2ccccc12`, the IC50 is 2.04 µg/mL (≈ 5.33 µM) in data set [1]; 3.71 µg/mL (≈ 9.71 µM) in the data set with Leishmania infantum; 0.305 µg/mL (≈ 0.798 µM) in the data set on Trypanosoma cruzi; 3.23 µg/mL (≈ 8.45 µM) in data set [2]; 9.02 µg/mL (≈ 23.6 µM) with Plasmodium falciparum K1. Moreover, the “% Inhibition” value with Brugia malayi and in the data set with Schistosoma mansoni was 0% throughout.
For the compound `Cc1cc2cc(CCNC(=O)C3c4ccccc4Oc4ccccc43)c(O)nc2cc1C`, the IC50 in data set [1] is over 12.7 µg/mL; with Leishmania infantum it was 0.412 µg/mL (≈ 0.971 µM); in the data set on Trypanosoma cruzi, over 12.7 µg/mL; in data set [2], over 12.7 µg/mL; in the data set on Plasmodium falciparum K1 it was over 12.7 µg/mL. Moreover, the “% Inhibition” value in the data set with Brugia malayi and in the data set on Schistosoma mansoni was 0% throughout.
Consider `O=C(Nc1nnc(-c2ccc3c(c2)OCCO3)o1)c1cc(-c2ccccc2)nc2ccccc12`, for which the IC50 was 4.33 µg/mL (≈ 9.6 µM) in data set [1]; 4.37 µg/mL (≈ 9.71 µM) with Leishmania infantum; 0.434 µg/mL (≈ 0.963 µM) with Trypanosoma cruzi; 4.27 µg/mL (≈ 9.49 µM) in data set [2]; over 13.5 µg/mL in the data set with Plasmodium falciparum K1. The “% Inhibition” value with Brugia malayi is listed as 70%; in the data set on Schistosoma mansoni it was 0%.
Consider `CCOC(=O)Cn1/c(=N/C(=O)CSC(C)=O)sc2ccccc21`, for which the half-inhibitory concentration (IC50) is over 10.6 µg/mL in data set [1]; over 10.6 µg/mL with Leishmania infantum; over 10.6 µg/mL in the data set on Trypanosoma cruzi; 0.342 µg/mL (≈ 0.97 µM) in data set [2]; over 10.6 µg/mL in the data set with Plasmodium falciparum K1. For the same compound, the “% Inhibition” value in the data set with Brugia malayi and in the data set on Schistosoma mansoni was 0% in each case.
As for `Cc1nc2c(ccc3nc(Nc4nc5ccc(C(C)C)cc5s4)sc32)s1`, the IC50 in data set [1] stood at 3.59 µg/mL (≈ 9.04 µM); in the data set on Leishmania infantum, 0.385 µg/mL (≈ 0.971 µM); in the data set on Trypanosoma cruzi, 4.11 µg/mL (≈ 10.4 µM); in data set [2], 0.385 µg/mL (≈ 0.971 µM); in the data set on Plasmodium falciparum K1, 3.97 µg/mL (≈ 10 µM). Also, the “% Inhibition” value with Brugia malayi amounted to 25%; in the data set on Schistosoma mansoni, 0%.
`O=C(Nc1nnc(C2COc3ccccc3O2)o1)c1ccc(F)cc1` (configuration not stated): the IC50 in data set [1] was over 10.2 µg/mL; with Leishmania infantum it was over 10.2 µg/mL; with Trypanosoma cruzi, 0.289 µg/mL (≈ 0.847 µM); in data set [2], over 10.9 µg/mL; in the data set on Plasmodium falciparum K1, over 10.2 µg/mL. The “% Inhibition” value with Brugia malayi is listed as 25%; in the data set with Schistosoma mansoni it was 0%.
As to `O=C(Nc1nnc(-c2cccnc2)o1)c1cccc(Br)c1`, the IC50 in data set [1] was 8.09 µg/mL (≈ 23.4 µM); with Leishmania infantum, 3.35 µg/mL (≈ 9.71 µM); in the data set with Trypanosoma cruzi, 0.705 µg/mL (≈ 2.04 µM); in data set [2] it was over 11 µg/mL; in the data set on Plasmodium falciparum K1, over 10.4 µg/mL. For the same compound, the “% Inhibition” value in the data set on Brugia malayi stood at 25%; in the data set on Schistosoma mansoni, 0%.
For the compound `Cc1cc2cc(CNC(=O)c3ccccc3F)ccc2n1C`, the IC50 in data set [1] was over 8.89 µg/mL; with Leishmania infantum, over 8.89 µg/mL; with Trypanosoma cruzi it was 0.181 µg/mL (≈ 0.609 µM); in data set [2], over 8.89 µg/mL; with Plasmodium falciparum K1 it was over 8.89 µg/mL. Also, the “% Inhibition” value in the data set on Brugia malayi and in the data set with Schistosoma mansoni was 0% in each case.
For `CCCCCOc1cccc(C(=O)Nc2nnc(-c3ccco3)o2)c1`, the IC50 in data set [1] was 5.71 µg/mL (≈ 16.7 µM); in the data set on Leishmania infantum, 3.28 µg/mL (≈ 9.6 µM); in the data set with Trypanosoma cruzi it was 0.368 µg/mL (≈ 1.08 µM); in data set [2], 3.29 µg/mL (≈ 9.63 µM); in the data set on Plasmodium falciparum K1, over 10.2 µg/mL. In addition, the “% Inhibition” value in the data set with Brugia malayi came out at 25%; in the data set on Schistosoma mansoni it was 0%.
Consider `Cc1c(C(=O)N2CCC(C)CC2)sc2nc(-c3ccc(F)cc3)cn12`, for which the IC50 in data set [1] was over 10.7 µg/mL; in the data set on Leishmania infantum, over 10.7 µg/mL; in the data set with Trypanosoma cruzi, over 10.7 µg/mL; in data set [2], 0.422 µg/mL (≈ 1.18 µM); with Plasmodium falciparum K1, over 10.7 µg/mL. Besides, the “% Inhibition” value in the data set with Brugia malayi and in the data set with Schistosoma mansoni was 0% in each case.
For the compound `O=C(Nc1nnc(-c2cccnc2)o1)c1cccc(C(F)(F)F)c1`, the concentration for half-maximal inhibition (IC50) was 2.99 µg/mL (≈ 8.96 µM) in data set [1]; 3.25 µg/mL (≈ 9.71 µM) in the data set on Leishmania infantum; 0.317 µg/mL (≈ 0.948 µM) in the data set with Trypanosoma cruzi; 3.38 µg/mL (≈ 10.1 µM) in data set [2]; over 10 µg/mL with Plasmodium falciparum K1. Also, the “% Inhibition” value in the data set on Brugia malayi is 25%; in the data set on Schistosoma mansoni, 0%.
